MC4R barr agon: MC4R agonists recruiting beta-arrestin, primary screen, cell-based, luminescence, agonist arm of biased-ligand search; activation, % at 8.9 µM; actives 0.98% (n = 360,000); U2OS MC4R beta-arrestin complementation; percent of melanotan II response, DMSO zero; Melanocortin receptor 4 (Homo sapiens), P32245;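 active = activation above a per-plate cutoff, the mean activation of sample wells on that plate plus 3 SD, cut at about 8% in these data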
MC4R antagonist: MC4R antagonists of cAMP signaling, primary screen, cell-based, TR-FRET, antagonist arm of biased-ligand search; MC4R-expressing cells, MTII-stimulated cAMP, LANCE TR-FRET; actives 0.48% (n = 360,000); Melanocortin receptor 4 (Homo sapiens), P32245; AID 540295, 2011; inhibition, % at 6.5 µM;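 active = inhibition above its plate's cutoff, the mean of tested wells on that plate plus 3 SD, cut at about 29% in these data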;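 also: 0% = Melanotan II alone and 100% = Melanotan II plus saturating MCL0020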
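System – human MC4R-expressing U2OS cells · Also added – Melanotan II · Dosing – one concentration, 6.5 µM nominal · Timing – 30-min compound, 1-h challenge, 1-h detection, room temperature · Measured by – Eu-cAMP/anti-cAMP TR-FRET, emission 671 nm · Replicates – singlicate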
SMARCA2 act: SMARCA2 (BRM) function activators, primary screen, cell-based, luminescence, high throughput | MG213 cells, MMTV-luciferase reporter, dexamethasone, overnight | activation, % at 9.1 µM | actives 1% (n = 370,000); in the data active = activation above about 7.8%;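 also: 0% = vehicle wells and 100% = reference activator wells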
ATG4B inh: ATG4B protease inhibitors, primary screen, biochemical, fluorescence, uHTS; ATG4B cleavage of LC3-PLA2, NBD-HPC fluorescence, 1 h; inhibition, % at 8.33 µM; actives 0.51% (n = 340,000); AID 504462, 2011; in the data active = inhibition above about 40%
Target sequence (Q9Y4P1 whole entry, looked up): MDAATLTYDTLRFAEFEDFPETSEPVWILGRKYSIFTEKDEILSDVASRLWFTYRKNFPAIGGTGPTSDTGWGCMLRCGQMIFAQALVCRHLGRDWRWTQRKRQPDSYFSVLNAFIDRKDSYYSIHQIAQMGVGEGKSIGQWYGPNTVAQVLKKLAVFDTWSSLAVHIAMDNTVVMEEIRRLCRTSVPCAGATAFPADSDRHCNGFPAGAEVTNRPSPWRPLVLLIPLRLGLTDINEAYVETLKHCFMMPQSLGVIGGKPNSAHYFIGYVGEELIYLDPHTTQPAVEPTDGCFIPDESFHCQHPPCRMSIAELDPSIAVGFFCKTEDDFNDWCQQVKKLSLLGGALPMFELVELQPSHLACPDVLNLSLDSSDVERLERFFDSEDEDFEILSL
MPTP inh: mitochondrial permeability transition pore inhibitors, primary screen, biochemical, isolated mouse mitochondria, absorbance; actives 1.4% (n = 360,000); inhibition, % at 10 µM; Ca2+ swelling absorbance, 30 min; AID 602449, 2012;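 active = inhibition of 50% or more, scaled per plate between neutral and stimulator controls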;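 also: 0% = DMSO wells given calcium and 100% = 1 mM EGTA wells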
SMARCA2 act conf: SMARCA2 (BRM) function activators, confirmation, cell-based, luminescence, triplicate; MG213 cells, MMTV-luciferase with dexamethasone, overnight; MG213 cells expressing E1A, Rb sequestered; DMSO wells 0%, reference activator 100%; activation, % at 9.1 µM; shares compounds with SMARCA2 act; actives 30% (n = 3,500);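 active = activation above its plate's cutoff, the mean activation of tested wells plus 3 SD, cut at about 7.9% in these data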
GAL4-VP16 Luc: GAL4-VP16 luciferase reporter activation, counter-screen for SMARCA2 (BRM) activator project, cell-based, pG5luc, luminescence, high throughput; shares compounds with SMARCA2 act; HEK293 GAL4-VP16 pG5luc reporter; scaled: DMSO wells 0%, SAHA wells 100%; activation, % at 9.1 µM; actives 41% (n = 3,500);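 active = activation above the solvent-only control well mean plus 3 SD, averaged across control plates, cut at about 5.2% in these data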
The depositor's hits bear a star. In the library only some 4.1% were active in any assay of this set; here they are far more common.

Cc1cccc(-c2cccc3c4c([nH]c23)[C@@H]2C[C@H](N(C)C(=S)Nc3ccc(C#N)cc3)[C@H]([C@H](C)O)CN2CC4)c1 was read as SMARCA2 act -7.
For C=C1C(=O)OC2C1CCC(C)C1C=CC(=O)C12C (stereo unspecified) the results were MC4R barr agon -2, MC4R antagonist 15, SMARCA2 act 21*, ATG4B inh -2, MPTP inh -1, SMARCA2 act conf 21* and GAL4-VP16 Luc 4.
Screening CN(C)c1cccc(C(=O)Nc2cccc(S(=O)(=O)NC3=NCCC3)c2)c1 returned MC4R barr agon -4, MC4R antagonist 1, SMARCA2 act 8.3*, ATG4B inh -4, MPTP inh 0, SMARCA2 act conf 15* and GAL4-VP16 Luc 5.3*.
For C#CCn1c(O)c(N=NC(=O)CNC(=O)c2cccnc2)c2ccccc21 the results were MC4R barr agon -5, MC4R antagonist -6, SMARCA2 act 9.8*, ATG4B inh -2, MPTP inh -2, SMARCA2 act conf 0 and GAL4-VP16 Luc 1.
For CC(=O)Nc1nc(N)n(-c2ccccc2)n1 the results were MC4R barr agon -1, MC4R antagonist -1, SMARCA2 act -2, ATG4B inh -11 and MPTP inh -1.
`CC1=NN(c2ccc(C(=O)O)cc2)C(=O)/C1=C/c1ccc(-c2ccccc2F)o1` gave MC4R barr agon -2, MC4R antagonist 23 and MPTP inh 4.
`CCOc1ccc(C2C3=C(Nc4nc(N)[nH]c(=O)c42)c2ccccc2C3=O)cc1` (stereo unspecified) gave MC4R barr agon -3, MC4R antagonist -4, SMARCA2 act 14*, ATG4B inh -10, MPTP inh 1, SMARCA2 act conf -1 and GAL4-VP16 Luc 0.
Screening CCCCn1c(N)c(N(C)C(=O)c2cc3c(s2)CCCCC3)c(=O)[nH]c1=O returned MC4R barr agon -2, MC4R antagonist 2, SMARCA2 act 8.5*, ATG4B inh 3, MPTP inh -2, SMARCA2 act conf 0 and GAL4-VP16 Luc 1.
`c1ccc(-c2ncc3c(ccc4ccccc43)n2)cc1` gave MC4R barr agon -4, MC4R antagonist 2, SMARCA2 act 9.1*, ATG4B inh 3, MPTP inh 4, SMARCA2 act conf 2 and GAL4-VP16 Luc 5.1*.
`CCC(=O)Nc1nnc(CCc2ccccc2)s1` gave MC4R barr agon -1, MC4R antagonist 2, SMARCA2 act 0, ATG4B inh -6 and MPTP inh -1.
O=C(CCN1C(=O)/C(=C/c2ccc(F)cc2)SC1=S)NNC(=O)c1cccnc1 was read as MC4R barr agon 4, MC4R antagonist -7, SMARCA2 act -2, ATG4B inh 4 and MPTP inh 38.
`N#Cc1c(Nc2ccccc2Cl)s[nH]c1=O` gave MC4R barr agon -2, MC4R antagonist 28, SMARCA2 act 8.8*, ATG4B inh -8, MPTP inh 1, SMARCA2 act conf 7 and GAL4-VP16 Luc 0.
OCCNCc1ccc(-c2ccccc2)cc1 was read as MC4R barr agon -3, MC4R antagonist 3, SMARCA2 act 8.2*, ATG4B inh -4, MPTP inh 1, SMARCA2 act conf 1 and GAL4-VP16 Luc 0.
For CC(C)OCCCNC(=O)C1CCC(CNS(=O)(=O)c2ccccc2)CC1 (stereo unspecified) the results were MC4R barr agon -3, MC4R antagonist 17, SMARCA2 act -1, ATG4B inh 9 and MPTP inh -1.
For CCCCCOc1ccc(/C(C)=N/NC2=NCCN2)cc1 the results were MC4R barr agon 5, MC4R antagonist 9, SMARCA2 act -1, ATG4B inh 4 and MPTP inh 49.
Screening COc1ccc([N+](=O)[O-])cc1NC(=O)C(C)Sc1ccccc1 (stereo unspecified) returned MC4R barr agon 0, MC4R antagonist 4, SMARCA2 act 3, ATG4B inh -7 and MPTP inh 2.
For CCCCc1c(-c2ccccc2OC)ncn1C1CCCCC1 the results were SMARCA2 act -4.
`Nc1[nH]c(C(=O)c2ccccc2)c(-c2ccccc2)c1C(=O)NCCc1c[nH]c2ccccc12` gave SMARCA2 act 4.
CN(C)C=Nc1nc2c(Br)ccc(Br)c2cc1C(=O)NCC(C)(C)C was read as SMARCA2 act -2.
Screening COc1ccccc1C(=O)N1CCN(C(=O)[C@@H](Cc2ccccc2)NC(=O)[C@H]2O[C@@H](n3ccc(=O)[nH]c3=O)[C@H](O)[C@@H]2O)CC1 returned SMARCA2 act -4.
`COC(=O)[C@]12C[C@H](CC(=O)NCc3cccs3)C(=O)N(Cc3ccc(Cl)cc3Cl)C1=C[C@H](C(C)(C)C)O[C@@H]2C` gave SMARCA2 act -6.
For Cc1c(C)c2ccc(OCC(=O)Nc3ccccn3)cc2oc1=O the results were MC4R barr agon -3, MC4R antagonist 2, SMARCA2 act 12*, ATG4B inh -4, MPTP inh 0, SMARCA2 act conf 6 and GAL4-VP16 Luc 5.6*.
O=C1CCCN1c1ccc(S(=O)(=O)NCCOc2ccccc2)cc1 was read as MC4R barr agon 0, MC4R antagonist 4, SMARCA2 act -6, ATG4B inh -10 and MPTP inh 41.
`NC1=NC[C@H](Cc2ccc(O)cc2)N1CCCCC1CCCCC1` gave MC4R barr agon 0, MC4R antagonist 8, SMARCA2 act -3, ATG4B inh 1 and MPTP inh 3.
Screening c1ccc2oc(C3=NNC(=NC4CC4)SC3)cc2c1 returned MC4R barr agon -1, MC4R antagonist -1, SMARCA2 act 9.5*, ATG4B inh -9, MPTP inh 1, SMARCA2 act conf 0 and GAL4-VP16 Luc 6.5*.
O=C(N[C@H](Cc1ccccc1)C(=O)N1CCN(c2ncccn2)CC1)[C@H]1O[C@@H](n2ccc(=O)[nH]c2=O)[C@H](O)[C@@H]1O was read as SMARCA2 act 0.
Screening Cc1cc(C(=O)N/N=C/c2cccc(Cl)c2Cl)no1 returned MC4R barr agon -1, MC4R antagonist -7, SMARCA2 act 11*, ATG4B inh 0, MPTP inh 0, SMARCA2 act conf 4 and GAL4-VP16 Luc 8.8*.
Screening Nc1nc(CN2CCN(Cc3ccccc3)CC2)nc(Nc2ccc3c(c2)OCCO3)n1 returned MC4R barr agon -1, MC4R antagonist 19, SMARCA2 act 9.2*, ATG4B inh -8, MPTP inh -2, SMARCA2 act conf 26* and GAL4-VP16 Luc 1.

Screening results as filed in PubChem.
